MT1-MMP act inh = blockers of MT1-MMP proenzyme processing, primary screen, HT1080 RFP-PRO-GFP cells, GFP/RFP fluorescence; GFP/RFP ratio fluorescence, overnight; percent of plate control window, DMSO zero; GFP/RFP ratio change, % at 20 µM; 360,000 compounds, 0.061% hits; AID 651647, 2012;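 active = GFP/RFP ratio change of at least 30% with cell ATP level not reduced by more than half and red fluorescence within 50% of control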
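Assay system: RFP-PRO-GFP reporter HT1080 cells; read-out basis: GFP/RFP fluorescence ratio; benchmarks: DMSO wells and RFP-L50D-GFP cells; doses: 20 µM single dose, 1% DMSO; schedule: overnight cell settling, then overnight compound exposure, 37 °C, 5% CO2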
ADAM10 inh = human ADAM10 inhibitors, primary screen, biochemical, QFRET, HTS | 370,000 compounds, 0.62% hits | Disintegrin and metalloproteinase domain-containing protein 10 (Homo sapiens), O14672 | inhibition, % at 7 µM | AID 720582, 2013 | recombinant ADAM10, EDANS/DABCYL FRET peptide cleavage, 3 h;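 active = inhibition above a per-campaign cutoff equal to the mean of compounds falling between control-based bounds plus 3 SD, cut at about 20% in these data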
SKN-1 block = suppressors of acrylamide-induced Pgst-4::GFP reporter in worms, primary screen, SKN-1 inhibitor project, whole organism, uHTS, GFP/RFP fluorescence ratio, strain VP596; C. elegans VP596 Pgst-4::GFP/RFP ratio, 24 h; inhibition, % at 21.8 µM; 360,000 compounds, 0.49% hits;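 active = interference check ratio from 0.5 to 1.5 plus GFP to RFP signal ratio inhibition reaching or exceeding a fixed threshold, cut at about 30% in these data, passing the limit was not always enough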
NR3A LBD binder = binders of NR3A ligand-binding domain, primary screen, biophysical, differential scanning fluorimetry, uHTS. AID 1259313, 2017. Tm shift relative to glycine control, % at 25 µM. 340,000 compounds, 2.5% hits. Glutamate receptor ionotropic, NMDA 3A (GRIN3A) ligand-binding domain. NR3A LBD differential scanning fluorimetry, Tm shift; 0% = protein alone, 100% = glycine-bound protein;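 active = melting temperature shift of at least 10% of the positive control shift, at one fixed dose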
MPTP inh = mitochondrial permeability transition pore inhibitors, primary screen, biochemical, isolated mouse mitochondria, absorbance | Ca2+ swelling absorbance, 30 min | inhibition, % at 10 µM | 360,000 compounds, 1.4% hits;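 active = inhibition of 50% or more, scaled per plate between neutral and stimulator controls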
ADAM17 inh = ADAM17 inhibitors, primary screen, biochemical, QFRET. recombinant ADAM17, EDANS/DABCYL FRET peptide cleavage. AID 720648, 2013. Disintegrin and metalloproteinase domain-containing protein 17 (Homo sapiens), P78536. 370,000 compounds, 0.83% hits. inhibition, % at 6.95 µM;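 active = inhibition above the mean of compounds lying between control limits plus 3 SD, set per campaign, cut at about 8.5% in these data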
Target sequence (P78536 215-824 limits assumed): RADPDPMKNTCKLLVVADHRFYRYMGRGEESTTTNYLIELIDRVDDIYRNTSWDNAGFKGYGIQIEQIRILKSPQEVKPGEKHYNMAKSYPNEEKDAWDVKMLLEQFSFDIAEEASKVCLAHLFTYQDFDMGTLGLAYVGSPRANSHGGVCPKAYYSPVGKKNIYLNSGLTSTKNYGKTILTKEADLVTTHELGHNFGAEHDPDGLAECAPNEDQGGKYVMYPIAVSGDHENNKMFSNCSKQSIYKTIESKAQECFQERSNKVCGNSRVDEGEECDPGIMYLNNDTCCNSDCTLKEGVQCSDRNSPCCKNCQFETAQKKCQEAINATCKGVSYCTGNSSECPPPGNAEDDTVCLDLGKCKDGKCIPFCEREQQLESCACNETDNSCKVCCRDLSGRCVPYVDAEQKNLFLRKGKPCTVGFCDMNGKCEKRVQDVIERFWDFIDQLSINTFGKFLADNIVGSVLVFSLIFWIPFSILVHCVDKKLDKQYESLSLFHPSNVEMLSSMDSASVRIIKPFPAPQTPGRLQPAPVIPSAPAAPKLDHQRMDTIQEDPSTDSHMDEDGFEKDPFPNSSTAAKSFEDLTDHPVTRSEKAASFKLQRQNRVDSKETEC
Rh123 counter = fluorescence retest of MPTP screen hits in isolated mitochondria, single concentration; shares compounds with MPTP inh; membrane potential, Rhodamine 123 fluorescence; inhibition, % at 10 µM; 5,000 compounds, 78% hits; AID 624504, 2012; in the data active = inhibition above about 22%
MPTP abs DR = mitochondrial permeability transition pore inhibitors, dose response, biochemical, absorbance, uHTS hits; shares compounds with MPTP inh; isolated mitochondria swelling; IC50, µM; 780 compounds, 58% hits; AID 651561, 2012; in the data active = IC50 below about 20 µM
MPTP counter DR = fluorescent counter-screen in isolated mitochondria, dose response, counter-screen for MPTP inhibitor project, biochemical, fluorescence, uHTS hits. shares compounds with MPTP inh. isolated mitochondria counterscreen, fluorescence read-out. IC50, µM. 780 compounds, 49% hits. AID 651564, 2012; in the data active = IC50 below about 80 µM
Of the large screens only hits and unclear results are named; the others gave an inactive call (follow-up assays come after a bar, where shown). The list is not random: actives were taken first. Their share in the collection is about 4.7%.

Cc1cccc(C(=O)N2CCc3cc(-c4csc(NC(=O)CN5CCCC5)n4)ccc32)c1	MPTP inh 86 | Rh123 counter inactive | MPTP abs DR inactive | MPTP counter DR 37
Cc1ccc(Nc2nc(-c3ccncc3)cs2)cc1	none
COC(=O)C1(CC2CC(c3cccc(Br)c3)=NO2)CCN(C(=O)OC(C)(C)C)CC1 (configuration not stated)	MPTP inh 54 | Rh123 counter 57
O=C(Nc1nc(=S)ss1)c1ccc(Cl)cc1Cl	MPTP inh 88 | Rh123 counter 64
Cc1cccc(Nc2nc(N3CCN(C)CC3)nc(N)c2[N+](=O)[O-])c1	MPTP inh 69 | Rh123 counter inactive | MPTP abs DR inactive | MPTP counter DR inactive
CC(C)CSC1=NSC2=NC(=O)/C(=C\c3cccs3)C(=N)N12	NR3A LBD binder 10.6, MPTP inh 100.2 | Rh123 counter 93.2
CCCCOC(=O)c1[nH]c2c(c1C)C(=O)CC(c1cc(OC)c(OC)c(OC)c1)C2 (configuration not stated)	MPTP inh 70 | Rh123 counter 90
C/C(=N/NC(=O)c1ccco1)c1ccc(Br)s1	none
CCOC(=O)c1sc(NC(=O)c2cc(-c3ccccc3C)nc3ccccc23)c(C#N)c1C	NR3A LBD binder 24.3, MPTP inh 111.6 | Rh123 counter 87.2
O=C(Nc1nc2ccccc2[nH]1)c1cccc([N+](=O)[O-])c1	none
O=c1c2c(nc3c(-c4ccccc4)c[nH]n13)CCC2	none
COc1cc(Cl)c(C)cc1NC(=O)c1ccc(NS(=O)(=O)c2ccc(F)c(F)c2)cc1	NR3A LBD binder 31.6, MPTP inh 51.2 (no result: MT1-MMP act inh) | Rh123 counter 60.2
COc1ccc(N=CC2=C(O)CC(c3ccccc3)CC2=O)c(OC)c1 (configuration not stated)	none
CCOc1ccc(OCc2ccc(C(=O)N3CCCC3)o2)cc1	none
O=c1oc2ccccc2c(Nc2ccccc2O)c1[N+](=O)[O-]	none
N#CC(C#N)=C(Nc1ccc(F)cc1)SCc1cccc(F)c1	MPTP inh 95.2 | Rh123 counter 84.7
NC(=O)NC[C@@H]1CC[C@@H](Cc2ccc(-c3ccccc3)cc2)O1	none (no result: ADAM10 inh, ADAM17 inh)
Cc1csc(SCC(=O)c2c(N)n(CC(C)C)c(=O)n(C)c2=O)n1	MPTP inh 51 | Rh123 counter inactive | MPTP abs DR inactive | MPTP counter DR 5.8
Cc1cccc(C(=O)Nc2ccccc2SCC(=O)Nc2ccc(C)c(Cl)c2)c1	NR3A LBD binder 15, MPTP inh 90 | Rh123 counter 83
S=C(NCCC(c1ccccc1)c1ccccc1)Nc1cccc(Cl)c1	NR3A LBD binder 16, MPTP inh 98 | Rh123 counter 87
COC(=O)c1c(C)oc2ccc(N(C(=O)c3ccncc3)S(=O)(=O)c3ccc(C)cc3C)cc12	MPTP inh 62 | Rh123 counter 29
Cc1ccc(S(=O)(=O)N2CC(O)CC2C(=O)NCc2ccc3c(c2)OCO3)cc1 (configuration not stated)	none
CN1CCN(c2oc(-c3ccccc3)nc2S(=O)(=O)c2ccccc2)CC1	none
CC(=O)c1ccc(OCC(=O)OCc2cc(-c3ccco3)on2)cc1	none
O=C(CN1C(=O)S/C(=C\c2ccccc2)C1=O)Nc1cc([N+](=O)[O-])ccc1O	NR3A LBD binder 23, MPTP inh 58 | Rh123 counter 79
Cc1ccc(NC(=O)Nc2ccc3c(c2)OCO3)c(OC(F)F)c1	none
COc1cccc(OCC(O)CN2CCC(Cc3ccccc3)CC2)c1 (configuration not stated)	MPTP inh 56 | Rh123 counter inactive | MPTP abs DR 19 | MPTP counter DR 62
Cc1noc(C)c1S(=O)(=O)N1CCC(C(=O)NCCCN2CC(C)CC(C)C2)CC1 (configuration not stated)	none
C[C@H](NC(=O)c1nc[nH]c1C(=O)NC1CCN(C(=O)OC(C)(C)C)CC1)C(=O)OC(C)(C)C	none
Fc1ccc(NC(=S)Nc2ccc(Br)cc2)cc1	NR3A LBD binder 15, MPTP inh 73 | Rh123 counter 93
C=CCn1c(NC(=O)c2ccccc2Cl)c(C#N)c2nc3ccccc3nc21	MPTP inh 74 | Rh123 counter 79
Cc1ccc(S(=O)(=O)NCCC(=O)Nc2ccc(S(=O)(=O)NC(C)C)cc2)cc1	none
O=C(NNC(=O)c1ccccc1O)c1ccc(Cl)c(S(=O)(=O)N2CCc3ccccc32)c1	MPTP inh 107 | Rh123 counter 76
S=C(NCc1ccccc1)NCc1ccc(CNC(=S)NCc2ccccc2)cc1	NR3A LBD binder 20, MPTP inh 79 | Rh123 counter 90
COc1ccc(C)cc1N(C(=O)c1cccc(F)c1)c1nc2ccccc2s1	none
O=c1[nH]nc(Cc2ccc(-c3cccc(Cl)c3)o2)c2ccccc12	MPTP inh 83.6 | Rh123 counter 83.1
CC(C)CN(Cc1cc(=O)oc2cc(-c3ccccc3)c(O)cc12)CC(C)C	MPTP inh 93 | Rh123 counter 85
CC12CCC(=O)C=C1CCC1C2C(O)CC2(C)C(c3csc(N)n3)CCC12 (configuration not stated)	none
Fc1ccc(NC(=S)Nc2cccc(Cl)c2)cc1	NR3A LBD binder 13, MPTP inh 86 | Rh123 counter 97
COc1cc(OC)cc(C(=O)NC(=S)NNC(=O)[C@H]2C[C@@H]2c2ccccc2)c1	MPTP inh 82.5 | Rh123 counter inactive
O=C(Nc1ccccc1)Nc1nnc(SCc2ccc(Cl)cc2)s1	NR3A LBD binder 35, MPTP inh 86 | Rh123 counter 33

High-throughput results as filed in PubChem.
